Data reported in ChEMBL document CHEMBL3085664, “Structure-activity relationship of imidazopyridinium analogues as antagonists of neuropeptide s receptor” (J Med Chem, 2013).

Columns and labels:
Neuropeptide S receptor [1] = biological target: T1, Neuropeptide S receptor (Homo sapiens, UniProt Q6W5P4); test: Antagonist activity at neuropeptide S receptor (unknown origin) expressed in CHO cells assessed as cAMP level after 30 mins by […] assay; format: functional, cell-based; settings: read-out: IC50
T1 sequence (Q6W5P4 whole entry): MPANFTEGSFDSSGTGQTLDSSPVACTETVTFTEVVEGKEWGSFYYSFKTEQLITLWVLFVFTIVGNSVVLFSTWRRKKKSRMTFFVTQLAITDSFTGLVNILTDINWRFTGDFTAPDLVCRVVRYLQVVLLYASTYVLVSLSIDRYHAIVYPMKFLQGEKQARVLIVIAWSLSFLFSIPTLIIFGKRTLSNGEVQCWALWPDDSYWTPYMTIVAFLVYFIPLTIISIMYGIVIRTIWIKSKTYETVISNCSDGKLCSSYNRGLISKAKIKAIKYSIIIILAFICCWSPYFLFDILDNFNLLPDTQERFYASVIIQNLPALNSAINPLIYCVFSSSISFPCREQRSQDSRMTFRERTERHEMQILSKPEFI
How it was run: (§1)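 CHO cells stably expressing NPSR, 1800 cells/well in 1536-well format, seeded overnight at 37°C in medium without Geneticin. Stimulation buffer (PBS, 0.1% BSA, 0.05% Tween-20, 500µM Ro 20-1724, EC80 NPS) was added for 30 min at 37°C. cAMP was read by HTRF (d2-cAMP/cryptate anti-cAMP in lysis buffer, 30 min). IC50 is the mean with SD of two independent experiments, each run in duplicate.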

[2] = Metabolic stability in mouse liver microsomes assessed as compound remaining after 30 mins in presence NADPH; format: ADME, Microsome; settings: read-out: Stability
How it was run: (§2)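 Compound was incubated with mouse liver microsomes, and percent parent remaining was determined at 15, 30 and 60 min. Values are means from a single experiment run in duplicate.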

Neuropeptide S receptor [3] = biological target: T1, Neuropeptide S receptor; test: Antagonist activity at neuropeptide S receptor (unknown origin) expressed in CHO cells assessed as inhibition of NPS-induced ERK activation after 20 mins by HTRF assay; format: cell-based
[4] = Metabolic stability in mouse liver microsomes assessed as compound remaining after 30 mins in absence NADPH; format: ADME, Microsome; settings: read-out: Stability; how it was run: as §2
Neuropeptide S receptor [5] = biological target: T1, Neuropeptide S receptor; test: Antagonist activity at neuropeptide S receptor (unknown origin) assessed as cAMP level by cell based assay; format: functional; how it was run: as §1
Neuropeptide S receptor [6] = biological target: T1, Neuropeptide S receptor; test: Antagonist activity at neuropeptide S receptor (unknown origin) expressed in CHO cells assessed as inhibition of NPS-induced calcium mobilization after 10 mins by fluorescence assay; format: functional, cell-based; settings: read-out: IC50
How it was run: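 CHO-NPSR cells, 2000/well in 1536-well plates, incubated overnight, then loaded with no-wash calcium dye for 1 h at 37°C. Compound in DMSO was added for 10 min. Baseline fluorescence was recorded 6 s at 1 Hz, then EC80 NPS in stimulation buffer was added and recording continued 4 min at 1 Hz on a kinetic reader. IC50 is the mean with SD of two independent experiments in duplicate.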

Neuropeptide S receptor [7] = biological target: T1, Neuropeptide S receptor; test: Displacement of [125I]Tyr10-NPS from human neuropeptide S receptor expressed in CHO cells after 1.5 hrs by liquid scintillation counting; format: cell-based
How it was run: (§3)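 Whole CHO cells stably expressing human NPSR at 90–95% confluency in 24-well plates. Cells were incubated with 0.15 nM [125I]Y10-NPS plus increasing compound or unlabeled NPS in DMEM/0.1% BSA, 20°C, 1.5 hr. Nonspecific binding was defined with 1 µM unlabeled human NPS. Cells were washed, lysed in 1 N NaOH and counted by liquid scintillation. IC50 from one experiment in duplicate.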

Neuropeptide S receptor [8] = biological target: T1, Neuropeptide S receptor; test: Antagonist activity at neuropeptide S receptor (unknown origin) assessed as intracellular calcium level by cell based assay; format: functional
How it was run: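 CHO cells stably expressing NPSR were seeded at 2000 cells/well and incubated overnight at 37 °C, 5% CO2. They were loaded with no-wash calcium dye for 1 h, then preincubated with compound in DMSO for 10 min. Stimulation used NPS at EC80 in PBS/0.1% BSA/0.05% Tween-20 with 500 µM Ro 20-1724. Kinetic fluorescence was read at 1 Hz: 6 s baseline, then 4 min. IC50 is the mean ± SD of two independent experiments, each in duplicate.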

[9] = Metabolic stability in mouse liver microsomes assessed as compound remaining after 15 mins in presence NADPH; format: ADME, Microsome; settings: read-out: Stability; how it was run: as §2
[10] = Drug level in mouse brain after 2 hrs; format: ADME, tissue-based; settings: read-out: Drug uptake
Neuropeptide S receptor [11] = biological target: T1, Neuropeptide S receptor; test: Displacement of [125I]Tyr10-NPS from neuropeptide S receptor (unknown origin); how it was run: as §3
[12] = Metabolic stability in mouse liver microsomes assessed as compound remaining after 60 mins in presence NADPH; format: ADME, Microsome; settings: read-out: Stability; how it was run: as §2
[13] = Drug level in mouse brain after 15 mins; format: ADME, tissue-based; settings: read-out: Drug uptake
[14] = Metabolic stability in mouse liver microsomes assessed as compound remaining after 60 mins in absence NADPH; format: ADME, Microsome; settings: read-out: Stability; how it was run: as §2
[15] = Metabolic stability in mouse liver microsomes assessed as compound remaining after 15 mins in absence NADPH; format: ADME, Microsome; settings: read-out: Stability; how it was run: as §2
Mus musculus = test: Inhibition of NPS-induced hyperlocomotion in mouse at 50 mg/kg, ip after 90 mins; format: functional; settings: 1.5 h, route intraperitoneal

With `O=C(NCc1ccc(F)cc1)N1CCN2C(=O)OC(c3ccccc3)(c3ccccc3)C2C1` (stereo unspecified) the IC50 (Neuropeptide S receptor [1]) was 5.3 nM, the remaining at 0.5 h [2] was 9% and the IC50 (Neuropeptide S receptor [3]) was 14 nM. The remaining at 0.5 h [4] was 96%, the IC50 (Neuropeptide S receptor [5]) was 420 nM and the IC50 (Neuropeptide S receptor [6]) was 420 nM. The IC50 (Neuropeptide S receptor [7]) was 25 nM, the IC50 (Neuropeptide S receptor [8]) was 28 nM and the remaining at 0.25 h [9] was 29%. It also gave a concentration at 2 h [10] of 2 µM, an IC50 (Neuropeptide S receptor [11]) of 48 nM and a remaining at 1 h [12] of 2%. The concentration at 0.25 h [13] was 6 µM, the remaining at 1 h [14] was 101% and the remaining at 0.25 h [15] was 105%. The inhibition in vivo at 50 mg/kg (Mus musculus) was 50%.
